Reference: ChEMBL document CHEMBL4321808, “Heteroaryl Phosphonates as Noncovalent Inhibitors of Both Serine- and Metallocarbapenemases” (J Med Chem, 2019)
Values belong to the compound of their own block, whether it stands above or below them.

Tests used:
[1] = Inhibition of N-terminal 6x-His-tagged VIM-2 (unknown origin) expressed in Escherichia coli Rosetta 2 (DE3) assessed as reduction in nitrocefin hydrolysis by spectrophotometry; parameters: species or system Bacteria
In short: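 Metallo-enzyme assay in 50 mM HEPES pH 7.2 with 50 µM zinc sulfate, 0.01% Triton X-100 and 20 µg/mL BSA, 37 °C. NDM-1 was construct 1 with the His/SUMO tag cleaved, at 2 nM; VIM-2 had its His tag TEV-cleaved, at 0.5 nM. Nitrocefin hydrolysis read at 486 nm; IC50 from sigmoidal fit, Ki by Cheng-Prusoff; mostly duplicate.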

[2] = Inhibition of N-terminal 6x-His/Sumo-tagged NDM-1 (29 to 270 residues) (unknown origin) expressed in Escherichia coli BL21 (DE3) assessed as reduction in nitrocefin hydrolysis by spectrophotometry; parameters: species or system Bacteria; details: read-out: Ki
In short: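 Metallo-enzyme assay in 50 mM HEPES pH 7.2 with 50 µM zinc sulfate, 0.01% Triton X-100 and 20 µg/mL BSA, 37 °C. NDM-1 was construct 1 with the His/SUMO tag cleaved, at 2 nM; VIM-2 had its His tag TEV-cleaved, at 0.5 nM.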

[3] = target: Metallo-beta-lactamase type 2 (Klebsiella pneumoniae) (UniProt C7C422); experiment: Inhibition of NDM-1 in Klebsiella pneumoniae 5979 assessed as potentiation of ceftazidime-induced antimicrobial activity by measuring ceftazidime MIC incubated for 18 to 20 hrs by CLSI based method
In short: (§1)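 CLSI broth microdilution in MHBII. Avibactam fixed at 4 µg/mL with ceftazidime at 64–0.006 µg/mL. Inoculum about 5×10^5 CFU per well, incubated at 35 °C for 18–20 h. Ceftazidime MIC read as absence of visible growth.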

Klebsiella pneumoniae [4] = experiment: Inhibition of KPC2 in Klebsiella pneumoniae 4683 assessed as potentiation of ceftazidime-induced antimicrobial activity by measuring ceftazidime MIC incubated for 18 to 20 hrs by CLSI based method; in short: as §1
Escherichia coli [5] = experiment: Inhibition of NDM-1 in Escherichia coli 5980 assessed as potentiation of ceftazidime-induced antimicrobial activity by measuring ceftazidime MIC incubated for 18 to 20 hrs by CLSI based method; in short: as §1
[6] = target: Beta-lactamase VIM-2 (Pseudomonas aeruginosa) (UniProt Q9K2N0); experiment: Inhibition of VIM-2 in Pseudomonas aeruginosa 4698 assessed as potentiation of ceftazidime-induced antimicrobial activity by measuring ceftazidime MIC incubated for 18 to 20 hrs by CLSI based method; in short: as §1
Enterobacter cloacae [7] = experiment: Inhibition of NDM-1 in Enterobacter cloacae 5981 assessed as potentiation of ceftazidime-induced antimicrobial activity by measuring ceftazidime MIC incubated for 18 to 20 hrs by CLSI based method; in short: as §1
[8] = Inhibition of N-terminal 6x-His-tagged Klebsiella pneumoniae KPC2 (25 to 293 residues) assessed as reduction in nitrocefin hydrolysis by spectrophotometry
In short: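 Purified recombinant KPC-2 at 1 nM in 100 mM Tris-HCl pH 7.0 with 0.01% Triton X-100, 37 °C, reaction started by enzyme. IC50 from sigmoidal fit; Ki by Cheng-Prusoff using the nitrocefin Km. Run in duplicate, or once or in triplicate for some compounds.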

Enterobacter cloacae [9] = experiment: Antimicrobial activity against Enterobacter cloacae 5981 expressing NDM1 assessed as inhibition of microbial growth incubated for 18 to 20 hrs by CLSI based method; type: functional
In short: (§2)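 CLSI broth microdilution in MHBII. Compound tested alone in serial two-fold dilutions, 128–0.12 µg/mL. Inoculum was set to 0.5 McFarland and diluted to about 5×10^5 CFU per well. Plates incubated at 35 °C for 18–20 h. MIC read as the lowest concentration with no visible growth; an un-inoculated plate served as solubility control.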

Escherichia coli [10] = experiment: Antimicrobial activity against Escherichia coli 5980 expressing NDM1 assessed as inhibition of microbial growth incubated for 18 to 20 hrs by CLSI based method; type: organism-based; in short: as §2
Klebsiella pneumoniae [11] = experiment: Antimicrobial activity against Klebsiella pneumoniae 5979 expressing NDM1 assessed as inhibition of microbial growth incubated for 18 to 20 hrs by CLSI based method; type: organism-based; in short: as §2
Klebsiella pneumoniae [12] = experiment: Antimicrobial activity against Klebsiella pneumoniae 4683 expressing KPC2 assessed as inhibition of microbial growth incubated for 18 to 20 hrs by CLSI based method; type: organism-based; in short: as §2
Pseudomonas aeruginosa [13] = experiment: Antimicrobial activity against Pseudomonas aeruginosa 4698 expressing VIM2 assessed as inhibition of microbial growth incubated for 18 to 20 hrs by CLSI based method; type: organism-based; in short: as §2
Escherichia coli [14] = experiment: Inhibition of NDM-1 in Escherichia coli 5980 assessed as potentiation of imipenem-induced antimicrobial activity by measuring imipenem MIC incubated for 18 to 20 hrs by CLSI based method (reference value: 8 ug/ml)
In short: (§3)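 CLSI broth microdilution in MHBII. […] Inoculum about 5×10^5 CFU per well, incubated at 35 °C for 18–20 h. Imipenem MIC read as absence of visible growth.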

Enterobacter cloacae [15] = experiment: Inhibition of NDM-1 in Enterobacter cloacae 5981 assessed as potentiation of imipenem-induced antimicrobial activity by measuring imipenem MIC incubated for 18 to 20 hrs by CLSI based method (reference value: 2 ug/ml); in short: as §3
[16] = target: Metallo-beta-lactamase type 2 (Klebsiella pneumoniae) (UniProt C7C422); experiment: Inhibition of NDM-1 in Klebsiella pneumoniae 5979 assessed as potentiation of imipenem-induced antimicrobial activity by measuring imipenem MIC incubated for 18 to 20 hrs by CLSI based method (reference value: <[…] ug/ml)
Klebsiella pneumoniae [17] = experiment: Inhibition of KPC2 in Klebsiella pneumoniae C2 assessed as potentiation of imipenem-induced antimicrobial activity by measuring imipenem MIC incubated for 18 to 20 hrs by CLSI based method (reference value: 512 ug/ml)
[18] = Cytotoxicity in HEK293T cells assessed as cell recovery rate at 100 ug/ml incubated for 48 hrs by MTT assay relative to control; type: cell-based, HEK-293T; details: human, read-out: Activity
In short: (§4)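 HEK293T cells grown in DMEM with 10% FBS and 1% penicillin/streptomycin. Compounds in DMSO were tested at 200–3.125 µg/mL, two-fold dilutions, for 48 h at 37 °C, 5% CO2. Viability by MTT, read at OD 570 nm; percent recovery calculated against solvent-only controls.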

Pseudomonas aeruginosa [19] = experiment: Antimicrobial activity against Pseudomonas aeruginosa 4135 expressing KPC2 assessed as inhibition of microbial growth incubated for 18 to 20 hrs in presence of imipenem by CLSI based method; type: functional
[20] = Apparent permeability from basolateral to apical side in MDCK-MDR1 cells; type: ADME, cell-based, Canis lupus familiaris; details: dog
Pseudomonas aeruginosa [21] = experiment: Antimicrobial activity against efflux positive Pseudomonas aeruginosa 4402 expressing VIM2 assessed as inhibition of microbial growth incubated for 18 to 20 hrs in presence of imipenem by CLSI based method; type: functional
Pseudomonas aeruginosa [22] = experiment: Inhibition of NDM1 in efflux positive Pseudomonas aeruginosa 4177 assessed as potentiation of ceftazidime-induced antimicrobial activity by measuring ceftazidime MIC incubated for 18 to 20 hrs by CLSI based method (reference value: 128 ug/ml)
In short: (§5)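 CLSI broth microdilution in MHBII. Standardized inoculum was a 0.5 McFarland suspension diluted to about 5×10^5 CFU per well. Ceftazidime was tested over 64–0.006 µg/mL, with avibactam fixed at 4 µg/mL as the positive control.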

[23] = target: Beta-lactamase VIM-2 (Pseudomonas aeruginosa) (UniProt Q9K2N0); experiment: Inhibition of VIM-2 in efflux positive Pseudomonas aeruginosa 4402 assessed as potentiation of ceftazidime-induced antimicrobial activity by measuring ceftazidime MIC incubated for 18 to 20 hrs by CLSI based method (reference value: 32 ug/ml); in short: as §5
Pseudomonas aeruginosa [24] = experiment: Inhibition of KPC2 in Pseudomonas aeruginosa 4135 assessed as potentiation of ceftazidime-induced antimicrobial activity by measuring ceftazidime MIC incubated for 18 to 20 hrs by CLSI based method (reference value: […] ug/ml)
[25] = Cytotoxicity in HEK293T cells assessed as cell recovery rate at 200 ug/ml incubated for 48 hrs by MTT assay relative to control; type: cell-based, HEK-293T; details: human, read-out: Activity; in short: as §4
[26] = Intrinsic clearance in mouse liver microsomes; type: ADME, Microsome
[27] = Apparent permeability from apical to basolateral side in MDCK-MDR1 cells; type: ADME, cell-based, Canis lupus familiaris; details: dog
[28] = target: Beta-lactamase VIM-2 (Pseudomonas aeruginosa) (UniProt Q9K2N0); experiment: Inhibition of VIM-2 in Pseudomonas aeruginosa 4882 assessed as potentiation of imipenem-induced antimicrobial activity by measuring imipenem MIC incubated for 18 to 20 hrs by CLSI based method (reference value: 32 ug/ml)
[29] = Kinetic solubility in pH 7.4 PBS; type: physicochemical; details: buffer
Klebsiella pneumoniae [30] = experiment: Antimicrobial activity against Klebsiella pneumoniae C2 expressing KPC2 assessed as inhibition of microbial growth incubated for 18 to 20 hrs in presence of imipenem by CLSI based method; type: functional
[31] = Half life in mouse liver microsomes; type: ADME, Microsome
Pseudomonas aeruginosa [32] = experiment: Antimicrobial activity against efflux positive Pseudomonas aeruginosa 4177 expressing NDM1 assessed as inhibition of microbial growth incubated for 18 to 20 hrs in presence of imipenem by CLSI based method; type: functional
[33] = Permeability in MDCK-MDR1 cells assessed as drug recovery; type: ADME, cell-based, Canis lupus familiaris; details: dog
Pseudomonas aeruginosa [34] = experiment: Antimicrobial activity against Pseudomonas aeruginosa 4882 expressing VIM2 assessed as inhibition of microbial growth incubated for 18 to 20 hrs in presence of imipenem by CLSI based method; type: functional
Pseudomonas aeruginosa [35] = experiment: Inhibition of NDM1 in Pseudomonas aeruginosa 4129 assessed as potentiation of ceftazidime-induced antimicrobial activity by measuring ceftazidime MIC incubated for 18 to 20 hrs by CLSI based method (reference value: 128 ug/ml); in short: as §5
Pseudomonas aeruginosa [36] = experiment: Antimicrobial activity against Pseudomonas aeruginosa 4129 expressing NDM1 assessed as inhibition of microbial growth incubated for 18 to 20 hrs in presence of imipenem by CLSI based method; type: functional
[37] = target: Beta-lactamase VIM-2 (Pseudomonas aeruginosa) (UniProt Q9K2N0); details: 4698

Metallo-beta-lactamase type 2 (Klebsiella pneumoniae), sequence (C7C422 whole entry): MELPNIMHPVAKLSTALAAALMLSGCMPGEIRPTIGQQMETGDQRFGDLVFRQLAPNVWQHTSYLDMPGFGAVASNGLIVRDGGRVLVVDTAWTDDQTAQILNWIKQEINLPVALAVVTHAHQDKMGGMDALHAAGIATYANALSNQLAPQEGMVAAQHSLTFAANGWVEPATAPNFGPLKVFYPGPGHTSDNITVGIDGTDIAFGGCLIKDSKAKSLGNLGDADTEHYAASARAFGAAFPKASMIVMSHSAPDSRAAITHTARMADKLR

SMILES: Cn1c(=O)cc(CP(=O)(O)O)c2ccccc21
Ki [1]: 7500 nM | Ki [2]: 81 µM

MIC [3]: 4 µg/mL | MIC (Klebsiella pneumoniae [4]): 4 µg/mL | MIC (Escherichia coli [5]): 4 µg/mL | MIC [6]: 4 µg/mL | MIC (Enterobacter cloacae [7]): 4 µg/mL
SMILES: NC(=O)[C@@H]1CC[C@@H]2CN1C(=O)N2OS(=O)(=O)O

Ki [8]: 8.5 µM
SMILES: Cc1cc(F)c2c(CP(=O)(O)O)cc(=O)oc2c1
Ki [1]: 3300 nM | Ki [2]: 230 µM

SMILES: Cc1cc2oc(=O)cc(CP(=O)(O)O)c2cc1C
Ki [1]: 2100 nM | Ki [2]: 44.3 µM

MIC (Enterobacter cloacae [9]): > 128 µg/mL | MIC (Escherichia coli [10]): > 128 µg/mL | MIC (Klebsiella pneumoniae [11]): > 128 µg/mL | MIC (Klebsiella pneumoniae [12]): > 128 µg/mL | MIC (Pseudomonas aeruginosa [13]): > 128 µg/mL | MIC (Escherichia coli [14]): 2 µg/mL | MIC (Enterobacter cloacae [15]): 2 µg/mL | MIC [16]: 32 µg/mL
SMILES: Cc1cc(Br)c2c(CP(=O)(O)O)cc(=O)oc2c1
Ki [1]: 1200 nM | Ki [2]: 34.2 µM

SMILES: O=c1cc(CP(=O)(O)O)c2c(Br)cc(Br)cc2[nH]1
MIC (Klebsiella pneumoniae [17]): 4 to 16 µg/mL | viability at 48 h, 100 ug/ml [18]: 88% | MIC (Pseudomonas aeruginosa [19]): 128 µg/mL | Ki [8]: 0.02 µM | Papp [20]: < 0.2 ×10⁻⁶ cm/s | MIC (Pseudomonas aeruginosa [21]): 128 µg/mL | MIC (Pseudomonas aeruginosa [22]): 32 µg/mL | MIC [23]: 4 µg/mL | MIC (Pseudomonas aeruginosa [24]): 2 µg/mL | viability at 48 h, 200 ug/ml [25]: 70% | Ki [1]: 316 nM | CLH [26]: < 11.6 µL/min/mg | Papp [27]: < 0.7 ×10⁻⁶ cm/s | MIC [28]: 2 µg/mL | Kinetic_solubility [29]: 241 µM | MIC (Klebsiella pneumoniae [30]): 16 to 128 µg/mL | Ki [2]: 31.4 µM | t1/2 [31]: > 120 min | MIC (Pseudomonas aeruginosa [32]): 128 µg/mL | Drug recovery [33]: 91% | MIC (Pseudomonas aeruginosa [34]): 128 µg/mL | MIC (Pseudomonas aeruginosa [35]): 8 µg/mL | MIC (Pseudomonas aeruginosa [36]): 128 µg/mL

Ki [8]: 11.9 µM
SMILES: COc1cc(C)cc2oc(=O)cc(CP(=O)(O)O)c12

MIC (Enterobacter cloacae [9]): > 128 µg/mL | MIC (Escherichia coli [10]): > 128 µg/mL | MIC (Klebsiella pneumoniae [11]): > 128 µg/mL | MIC (Klebsiella pneumoniae [12]): > 128 µg/mL | MIC (Pseudomonas aeruginosa [13]): > 128 µg/mL | MIC (Escherichia coli [14]): 2 µg/mL | MIC (Enterobacter cloacae [15]): 2 µg/mL | MIC [16]: 32 µg/mL | MIC [37]: > 64 µg/mL
SMILES: O=c1cc(CP(=O)(O)O)c2ccccc2[nH]1
Ki [1]: 6400 nM | Ki [2]: 190 µM
